From PubChem
Rows were chosen to be rich in hits. Some 1.5% of all compounds tested hit in one or more screens of this group.
CCR6 antagonist: CCR6 (human) receptor antagonism | CHO-K1 CCR6 PathHunter beta-arrestin, luminescence, CCL20-stimulated | inhibition, % at 20 µM | actives 0.49% (n = 340,000);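 active = compounds whose inhibition of the agonist-driven luminescence signal at 20 µM reaches about 50%, limit read from the data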;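 also: cells stimulated with CCL20 at 14 nM final; plate controls were DMSO with CCL20 for no effect and DMSO without agonist for full effect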
APJ ag: agonists of human APJ apelin receptor; P35414; CHO-K1 APJ PathHunter beta-arrestin, luminescence; 0% DMSO wells, 100% apelin; activation, % at 20 µM; actives 0.11% (n = 330,000); AID 2520;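 active = activation more than six SD over the plate average, tested at 20 µM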;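 also: 0% = DMSO alone and 100% = apelin-13 at 10 nM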
Target sequence (P35414 whole entry, looked up): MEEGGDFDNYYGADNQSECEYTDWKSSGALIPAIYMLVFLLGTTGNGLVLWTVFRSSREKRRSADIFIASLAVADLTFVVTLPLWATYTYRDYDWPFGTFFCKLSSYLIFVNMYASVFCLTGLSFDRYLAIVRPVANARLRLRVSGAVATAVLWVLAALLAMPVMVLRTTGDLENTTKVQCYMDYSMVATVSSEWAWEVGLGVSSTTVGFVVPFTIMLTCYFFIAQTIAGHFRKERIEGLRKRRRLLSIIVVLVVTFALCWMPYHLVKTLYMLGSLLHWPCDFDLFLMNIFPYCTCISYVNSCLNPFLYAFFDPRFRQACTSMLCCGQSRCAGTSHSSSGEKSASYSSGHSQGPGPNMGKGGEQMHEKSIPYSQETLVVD
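Assay system: engineered CHO-K1 APJ arrestin reporter cells; Amount: 1000 CHO-K1 reporter cells seeded per well; Dosing: one dose, 20 µM compound, 1% DMSO; Times: compound stimulation 90 min at 25 °C, detection 60 min; Measured by: luminescent beta-gal fragment complementation, chemiluminescent substrate; Read-out: APJ–arrestin association signal; Controls: DMSO vs Apelin-13 10 nM.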
APJ antagonist: APJ receptor antagonism | P35414 | CHO-K1 APJ beta-arrestin complementation, luminescence | inhibition, % at 20 µM | actives 0.32% (n = 330,000);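 active = inhibition above about 40% at 20 µM, limit read from the data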;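 also: cells challenged with 10 nM apelin-13 agonist together with compound; plate controls were apelin-13 plus DMSO wells for no effect and DMSO wells lacking apelin-13 for full effect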
CXCR6 block: CXCR6 (human) receptor inhibition. O00574. CHO-K1 PathHunter CXCR6 beta-arrestin, luminescence. inhibition, % at 20 µM. actives 0.36% (n = 360,000). AID 602244; in the data active = inhibition above about 34%, passing the limit was not always enough;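 also: antagonist mode with CXCL16 agonist at 10 nM final; 0% = 10 nM CXCL16 with DMSO and 100% = unstimulated wells without agonist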
EBI2 block: blocks human EBI2 receptor beta-arrestin signaling | actives 0.81% (n = 360,000) | EBI2 beta-arrestin recruitment, luminescence, 7a,25-OHC stimulated | inhibition, % at 5 µM | P32249; in the data active = inhibition above about 38%;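 also: enzyme fragment complementation signal reports receptor beta-arrestin coupling in cells; 0% = agonist plus DMSO wells and 100% = wells without agonist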
* marks the source's active call; other numbers are inactive results; / = not tested or not shown.

SMILES	CCR6 antagonist	APJ ag	APJ antagonist	CXCR6 block	EBI2 block
O=S(=O)(NCc1ccco1)c1ccc(Cl)nc1	-2	-2	9	-1	2
Cc1ccc2nc(-c3ccc(-c4cccc(Cl)c4)cc3)c(NCc3ccccc3)n2c1	14	3	-37	12	58*
CCOc1ccc(S(=O)(=O)N(CC)CC)cc1NC(=O)CSCc1c(C)noc1C	1	0	8	1	-1
Cc1c(C#N)c(O)n(C)c(=O)c1N=Nc1ccc(S(N)(=O)=O)cc1	52*	/	/	25	2
CC1(O)CC(c2ccc(Cl)cc2)=NN1C(=O)c1ccc(Cl)cc1 (stereo not drawn)	57*	-4	4	28	17
CCN(CC)CCCn1c2c(c(SCC(=O)Nc3ccc(F)c(F)c3)nc1=O)CCC2	6	-6	6	3	7
CCOC(=O)CN(C(=O)CSc1nnc(COc2ccc(OC)cc2)n1C)c1ccccc1	22	-3	5	-17	52*
COc1ccc(C2/C(=C(\O)c3ccc4c(c3)CC(C)O4)C(=O)C(=O)N2Cc2cccnc2)c(OC)c1 (stereo not drawn)	15	-2	-11	0	-14
O=C(Oc1ccc(C(=S)N2CCOCC2)cc1Br)c1cc(Cl)ccc1Cl	37	-5	2	8	54*
Cc1sc2nc(C3CC3)nc(N3CCN(C(=O)c4ccc(F)cc4)CC3)c2c1C	10	0	7	11	34
COc1cccc(/C=N/Nc2nc(Nc3ccc([N+](=O)[O-])cc3)nc(N3CCCC3)n2)c1O	69*	0	-9	45*	13
COCCN1C(=O)CN(S(C)(=O)=O)CC1(C)C(=O)Nc1ccc2c(c1)OCCO2 (stereo not drawn)	/	/	/	/	8
CC1(C)CC(=O)C2=C(C1)Nc1ccccc1N=C2	/	-31	58*	/	/
COc1ccc(NC(=O)N2CCCC(c3nc(-c4ccc(C(C)C)cc4)no3)C2)cc1 (stereo not drawn)	4	3	-24	10	72*
COC1=C(Br)C(=O)c2ncccc2C1=O	79*	/	/	59*	-27
CC(=O)Oc1ccc(N2C(=O)c3cccc4c([N+](=O)[O-])ccc(c34)C2=O)cc1	65*	-1	34	16	38
NNc1ncnc2scc(-c3ccc(Cl)cc3)c12	6	1	46*	4	3
O=[N+]([O-])c1cccc(N=Cc2sc3ccccc3c2O)c1	/	1	-17	/	/
N=C1/C(=C/c2cccn2CCOc2ccccc2)C(=O)N=C2SC=C(c3ccccc3)N12	42	-2	9	20	41*
O=C(CN1C(=O)c2ccccc2C1=O)Nc1ccc(S(=O)(=O)N2CCOCC2)cc1	12	-2	12	6	-4
O=C1CSC(=S)N1/N=C/C=C/c1ccccc1	34	-2	2	46*	-7
O=C(CSc1nnc(NC(=O)c2ccc(F)cc2F)s1)NC1CC1	4	-2	11	5	2
CCCCn1c(N)c(C(=S)NC(=O)CC(C)C)c(=O)n(C)c1=O	/	/	/	48*	1
O=c1cc(N/N=C/c2ccccc2)[nH]c(=O)[nH]1	2	0	-11	-1	-6
CCN1/C(=C\C=C2\C(=O)N(c3ccccc3)C(=S)N2C)Sc2ccccc21	63*	/	/	40*	25
SMILES	CCR6 antagonist	APJ ag	APJ antagonist	CXCR6 block	EBI2 block
COc1ccc(C(=O)N2CCC(O)(c3ccc(F)cc3)CC2)cc1OC	15	1	2	-5	20
O=C(O)c1ccccc1NS(=O)(=O)c1ccc(NNC(=S)Nc2ccc(OC(F)F)cc2)c([N+](=O)[O-])c1	53*	/	/	35*	13
CCOC(=O)C(CCC(C)=O)C(=O)c1ccccc1 (stereo not drawn)	-7	9	-31	-4	5
O=C1C=C(c2ccc3c(c2)OCO3)C[C@@H](c2ccc(F)cc2)C1	16	-3	3	0	12
COc1cc(-c2nc(-c3ccccc3)c(-c3cc([N+](=O)[O-])ccc3C)[nH]2)cc(OC)c1OC	14	-5	29	49*	38*
C=CC[C@@H](CC(=O)N(CCO)Cc1ccccc1)C(=O)N[C@H](COC(=O)[C@@H](CC=C)Cc1ccc(F)cc1)Cc1ccccc1	34	-5	23	26	24
COc1cc(/C=C2\SC(=S)N(c3cccnc3)C2=O)ccc1O	75*	-9	53*	65*	6
CC(=O)OC(C)C1C2=C(C(=O)CC1(C)O)C(=O)c1c(ccc(-c3ccc4c(c3O)C(=O)C3=C(C4=O)C(C(C)OC(C)=O)C(C)(O)CC3=O)c1O)C2=O (stereo not drawn)	52*	/	/	29	-9
SC(COCc1ccccc1)CN1CCN(Cc2ccc3c(c2)OCO3)CC1 (stereo not drawn)	64*	-3	-9	26	10
CO[C@H]1CN(C)C(=O)c2cc(NC(=O)C3CCOCC3)ccc2OC[C@H](C)N(Cc2nccs2)C[C@H]1C	/	/	/	/	-5
CC(C)n1c(=O)c2ccccc2n1CC(=O)N1CCOCC1	/	/	/	-3	2
Oc1c(Cl)cc(Cl)cc1/C=N/Nc1ncc(Br)cn1	74*	-3	7	62*	76*
COc1ccc(-n2c(O)c(/C=N/Nc3nc(C)cc(C)n3)c3ccccc3c2=O)cc1OC	73*	-3	22	37*	2
CCCC(=O)Nc1cc2c(cc1C(=O)c1ccccc1)OCCO2	12	0	18	8	-5
CN(c1ccccc1)c1nc(N2CCCC2)nc(-n2ccnc2)n1	22	-1	22	9	32
O=C1N[C@H](Cc2ccccc2)COC(=O)[C@H](Cc2ccc(F)cc2)CC/C=C/C[C@H]1CC(=O)N(CCO)Cc1ccccc1	30	-4	14	41*	-9
CN(C)CCC(=O)N1C/C(=C/c2ccccc2)C(=O)/C(=C\c2ccccc2)C1	78*	/	/	66*	39
COC(=O)c1sccc1S(=O)(=O)Nc1ccc(C(O)(C(F)(F)F)C(F)(F)F)cc1	/	/	/	7	2
O=C(c1ccncc1)N1CCN(S(=O)(=O)c2cccc(C(F)(F)F)c2)CC1	2	-7	-9	-7	-13
O=C(N/N=C/c1ccccc1O)c1cccc(C(F)(F)F)c1	-21	4	-18	-6	59*
COC(=O)c1cc(=O)n(Cc2cccs2)c(=Nc2ccccc2)s1	16	-5	2	6	25
Cc1ccc(C(=O)C2CCN(C(=S)NCC3CCCO3)CC2)cc1 (stereo not drawn)	5	-2	11	1	16
O=C(NC(=S)Nc1ccc2[nH]c(=O)[nH]c2c1)c1ccccc1[N+](=O)[O-]	29	2	-1	4	2
COc1ccc(C(O)c2nc(-c3cccc(NC(C)=O)c3)cs2)cc1 (stereo not drawn)	/	/	/	-4	-8
COc1cc(C(=O)NNC(=S)NC(=O)c2ccccc2C)cc(OC)c1OC	30	-5	13	20	-4
Cc1cc(/C=N/n2c(COc3ccccc3)nc3ccccc3c2=O)c(O)c([N+](=O)[O-])c1	32	-4	11	15	45*
